Rows were chosen to be rich in hits. Some 12% of all compounds tested hit in one or more screens of this group.
Diaph inh CS = counter-screen for diaphorase-based assays: diaphorase inhibitors and chemical oxidizers. diaphorase resazurin-to-resorufin fluorescence, NADH, 16 min; bacterial (C. kluyveri) enzyme, not human. inhibition, % at 20 µM. hit rate 0.69% among 190,000;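 active means primary screen inhibition at 20 µM above a set limit, cut at about 50% in these data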
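Assay system – diaphorase enzyme from Clostridium kluyveri · Amount – diaphorase 0.14 U/mL (working solution) · Times – reaction incubation of 16 min at room temperature · Controls – No-NADH positive control and DMSO neutral control · Signal – resorufin fluorescence 544/590 nm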
L major viab = inhibitors of Leishmania major promastigote growth. inhibition, % at 10 µM. Leishmania major promastigotes, resazurin fluorescence viability. hit rate 9% among 200,000; in the data active means inhibition above about 50%;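 further: promastigotes grown with compound for 44 hours at 28 °C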
Cl transport mod = modulates chloride dependent transport by human KCC2 | Q9H2X9 | KCC2 cells, thallium flux FluoZin-2 fluorescence | B-score of Tl+ flux slope (higher = more flux/activation; lower = inhibition) at 10 µM | hit rate 2.2% among 190,000 | AID 1456;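 active means thallium flux slope and its plate-corrected score both differing from the plate sample mean at a set confidence after two filtering rounds, in either direction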;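 further: slope of fluorescence scaled to starting intensity during 10 to 20 s after thallium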
ROMK mod = modulates human ROMK potassium channel activity; Tet-inducible ROMK, thallium flux fluorescence; actives lie on both sides; B-score at 10 µM; hit rate 2% among 130,000;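 active means signal ratio slope over the read window, or its plate-corrected B-score, at least 3 SD from the plate mean, either direction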;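 further: B-score of the F/F0 ratio slope over 7 to 12 s after thallium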
WT yeast gro inh = growth inhibition of WT yeast, mitochondrial fusion screen; mitochondrial fusion phenotypic screen, WT strain; inhibition, % at 10 µM; hit rate 2.1% among 190,000; AID 1362; in the data active means inhibition above about 58%; tested in S. cerevisiae
Diaph act CS = counter-screen for diaphorase-based assays: diaphorase activators and chemical reducers; Diaphorase/resazurin coupled assay, resorufin fluorescence, 16 min; stronger effect = higher value; 1 = vehicle wells, 0 = NADH-free wells; activation factor at 20 µM; hit rate 0.005% among 190,000;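 active means diaphorase activity raised at least twofold by the compound at 20 µM; inactive means activation factor below 2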
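Material: bacterial diaphorase enzyme (C. kluyveri); amount: enzyme 0.07 U/mL final; reagent: NADH substrate 0.114 mM plus resazurin dye 0.1 mM, final; doses: single compound dose of 20 µM, 1% DMSO final; timing: 16 min enzyme reaction, ambient temperature; measured by: fluorescence of resorufin, 544 nm excitation, 590 nm emission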
Hits are given with their value; – = inactive; · = no result shown.

SMILES	Diaph inh CS	L major viab	Cl transport mod	ROMK mod	WT yeast gro inh	Diaph act CS
Cc1ccc(C2C(C#N)=C(N)N(c3cccnc3)C3=C2C(=O)CCC3)c(C)c1 (stereo not drawn)	–	–	–	–	–	–
O=S(=O)(c1ccccc1)c1nc(NC2CC2)sc1Cl	–	–	·	–	–	–
O=C(/C=C/NNC(=O)c1ccccc1)c1ccc([N+](=O)[O-])cc1	–	79	–	–	–	–
Cc1ccc(NC(=O)N2CCCC2)cc1Cl	–	95	–	–	–	–
COC(=O)c1ccc(NC(=O)CSCc2ccccc2C)cc1	–	–	–	·	–	–
COc1ccc2[nH]c(=O)c(C(c3nnnn3C3CCCC3)N(C)C3CCCCC3)cc2c1 (stereo not drawn)	–	53	·	–	–	–
OCC1(CCc2ccccc2)CCN(Cc2ccccc2Cl)CC1	–	57	·	–	–	–
CCCCN(C)CCNC(=O)c1ccc(Cn2c(=S)[nH]c3ccc(Br)cc3c2=O)cc1	–	90	–	–	–	–
COc1ccc2[nH]c(C(O)(Cc3cccnc3)Cc3cccnc3)cc2c1	–	–	–	·	–	–
Cc1cccc(NC(=O)Cn2c([N+](=O)[O-])cnc2C)c1C	–	–	–	·	–	–
Cc1c(C(=O)Nc2ccccc2C(=O)N2CCCC2)cccc1[N+](=O)[O-]	–	–	–	–	–	–
O=C(c1ccccc1)N1N=C(c2ccccc2)CC1c1ccccc1O (stereo not drawn)	–	–	–	–	67.2	–
COC(=O)c1ccc(COc2ccccc2/C=N/NS(=O)(=O)c2ccc(C)cc2)cc1	–	–	·	–	–	–
CC(=O)N(C)C(c1ccc(N(C)C)cc1)c1nnnn1-c1c(C)cccc1C (stereo not drawn)	–	–	–	–	–	–
CCc1ccc(C2c3[nH]c4ccccc4c3CCN2C(=O)c2cc(C)nn2C)cc1 (stereo not drawn)	–	60	–	–	–	–
Cc1oc(-c2cccs2)nc1CN1CCC(c2ccccc2)CC1	–	–	–	–	–	–
COc1ccccc1NS(=O)(=O)c1ccc(N2CCOCC2)c(NC(=O)c2ccco2)c1	–	69	–	–	–	–
CN(C)c1ccc(C(=O)c2ccc(N(C)C)c3ccccc23)cc1	–	–	–	–	61	–
CCOC(=O)c1c(NC(=O)CCC(=O)N2CCOCC2)sc2c1CC(C)(C)OC2	–	97	–	·	–	–
CCn1c(N2CCN(S(=O)(=O)CC)CC2)nc2ccccc21	–	–	·	–	–	–
O=[N+]([O-])c1ccc(-c2csc3[n+]2CCS3)cc1	–	–	·	–	72	–
CCS(=O)(=O)N1CCN(c2ccc([N+](=O)[O-])c(NCc3cccnc3)c2)CC1	–	–	–	–	–	–
Cc1ccc(CN2CCN(/N=C/C=C/c3ccccc3[N+](=O)[O-])CC2)cc1	–	–	–	–	–	–
S=C(NCCCn1ccnc1)Nc1ccc(Cl)cc1Cl	–	–	–	·	–	–
Cc1cccc(CN(C(=S)Nc2c(C)cccc2C)c2cccnc2)c1	–	87	–	–	–	–
SMILES	Diaph inh CS	L major viab	Cl transport mod	ROMK mod	WT yeast gro inh	Diaph act CS
O=C(COC(=O)c1ccccc1Nc1cccc(C(F)(F)F)c1)NCc1ccco1	–	–	·	·	–	–
COc1ccc(N2CCN(C(=O)c3ccc(C)cc3)CC2)c([N+](=O)[O-])c1	–	54	–	–	–	–
O=S(=O)(c1ccccc1)N1CCN(CC2CC3C=CC2C3)CC1 (stereo not drawn)	–	–	–	–	–	–
CC(=O)NCCC(=O)N1CCc2c([nH]c3ccccc23)C1c1cccc(Cl)c1 (stereo not drawn)	–	–	–	–	–	–
O=[N+]([O-])c1ccccc1/C=N/N1CCN(c2ccncc2S(=O)(=O)N2CCCCC2)CC1	–	99	–	·	–	–
NS(=O)(=O)c1ccc(CCNC(=O)CSc2ncnc3ccccc23)cc1	–	–	–	–	–	–
Cc1ccc(-c2n[nH]c(=S)n2/N=C/c2cccs2)cc1	–	–	18	·	–	–
C=CCc1cc(C)ccc1OCCOCCn1ccnc1	–	97	–	–	–	–
COC(=O)c1sc(NC(=S)NC(=O)c2ccccc2)nc1C	–	–	35	·	–	–
O=C(c1ccc(C(F)(F)F)cc1)C1CCCN(Cc2cccn2-c2ncccn2)C1 (stereo not drawn)	–	70.9	–	–	–	–
COc1ccccc1-n1cnnc1SCC(=O)Nc1cc(C(C)(C)C)nn1-c1ccccc1	–	–	–	·	78	–
CC(=O)c1c(C(C)=O)c(C)n(-c2nc(-c3ccc(C)c(C)c3)c(C)s2)c1C	–	–	–	·	–	–
CCN(CC)CCNC(=O)C12CC3CC(CC(C3)C1)C2	–	–	–	–	–	–
O=C(Nc1nnc(-c2cccs2)o1)c1cccc(C(F)(F)F)c1	–	95.3	·	·	–	–
